The test system of assay [1] is Mus musculus. Nature of the assay: Antiinflammatory activity in Kunming mouse assessed as inhibition of xylene-induced ear edema at 20 mg/kg, po. The format is functional.
The subject of assay [2] is Rattus norvegicus. Kind of assay: Antiinflammatory activity in Wistar rat assessed as inhibition of carrageenan-induced paw edema at 20 mg/kg, po administered prior to carrageenan challenge measured after 1 hrs post carrageenan challenge. The format is functional. Background: The carrageenan paw model is a standard test of acute inflammation.
Assay [3] deals with Rattus norvegicus. Nature of the assay: Antiinflammatory activity in Wistar rat assessed as inhibition of carrageenan-induced paw edema at 20 mg/kg, po administered prior to carrageenan challenge measured after 3 hrs post carrageenan challenge. Type of assay: functional.
Assay [4] deals with Rattus norvegicus. Kind of assay: Antiinflammatory activity in Wistar rat assessed as inhibition of carrageenan-induced paw edema at 20 mg/kg, po administered prior to carrageenan challenge measured after 5 hrs post carrageenan challenge. Type of assay: functional.
For assay [5], the system named is Mus musculus. Kind of assay: Antiinflammatory activity in Kunming mouse assessed as inhibition of xylene-induced ear edema at 5 mg/kg, po. Type of assay: functional.
Assay [6] has as its system PC-12. Kind of assay: Antioxidant activity against H2O2 scavenging activity in rat PC12 cells assessed as cell survival after 14 hrs by MTT assay. The note with it: PC-12, 14 h. The format is functional, cell-based. The method in brief:
(§1)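 PC12 cells (rat adrenal medulla pheochromocytoma) are exposed to free radicals. Compound is given either as preincubation before radical exposure or as incubation after exposure. Viability is read by MTT reduction.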

In assay [7] the test system is PC-12. Kind of assay: Antioxidant activity against hydroxyl scavenging activity in rat PC12 cells assessed as cell survival after 14 hrs by MTT assay. The following applies: PC-12, 14 h. The format is functional, cell-based. The method in brief:
as §1
Background: Tetrazolium dyes change colour on reduction, which living cells bring about.

Assay [8] deals with Mus musculus. Nature of the assay: Antiinflammatory activity in Kunming mouse assessed as inhibition of xylene-induced ear edema at 10 mg/kg, po. The format is functional.
In assay [9] the test system is PC-12. Kind of assay: Antioxidant activity against nitric oxide scavenging activity in rat PC12 cells assessed as cell survival after 14 hrs by MTT assay. The format is functional, cell-based. The note with it: PC-12, 14 h. The method in brief: as §1
For assay [10], the system named is Rattus norvegicus. Nature of the assay: Antiinflammatory activity against ischemia-reperfused muscle tissue edema Wistar rat assessed as ratio of wet tissue weight to dry tissue weight at 20 mg/kg, ip. The note with it: route intraperitoneal. The format is functional. Put shortly: (§2)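 Hind-limb ischemia/reperfusion injury model in rats, with compound at 20 mg/kg. Local injury assessed in skeletal muscle and remote injury in lung. Tissue edema is expressed as wet-to-dry tissue weight ratio. Lipid peroxidation is measured as MDA in plasma and lung, and histology uses H&E-stained sections.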

The subject of assay [11] is Rattus norvegicus. Kind of assay: Antiinflammatory activity against ischemia-reperfused lung tissue edema Wistar rat assessed as ratio of wet tissue weight to dry tissue weight at 20 mg/kg, ip. The format is functional. The note with it: route intraperitoneal. Put shortly: as §2
The subject of assay [12] is Rattus norvegicus. Nature of the assay: Antiinflammatory activity in ischemia-reperfused Wistar rat assessed as TNFalpha level at 20 mg/kg, ip (RVb = 123.4 +/- 8.9 pg/mL). The format is functional. The following applies: route intraperitoneal. Put shortly: as §2
Assay [13] has as its system Rattus norvegicus. Nature of the assay: Antiinflammatory activity in ischemia-reperfused Wistar rat assessed as plasma MDA level at 20 mg/kg, ip (RVb = 3.53 +/- 0.34 nmol/mL). Type of assay: functional. The following applies: route intraperitoneal. The method in brief:
as §2

The subject of assay [14] is Rattus norvegicus. Kind of assay: Antiinflammatory activity in ischemia-reperfused Wistar rat assessed as MPO level at 20 mg/kg, ip (RVb = 17.3 +/- 0.8 U/g). The format is functional. The following applies: route intraperitoneal. Put shortly: as §2
Assay [15] concerns Rattus norvegicus. Kind of assay: Antiinflammatory activity in ischemia-reperfused Wistar rat assessed as lung MDA level at 20 mg/kg, ip measured per gram of tissue (RVb = 72.4 +/- 5.1 nmol). Type of assay: functional. The note with it: route intraperitoneal. Put shortly: as §2

Consider twelve compounds from ChEMBL document CHEMBL1250517, “Synthesis and characterization of novel indole derivatives reveal improved therapeutic agents for treatment of ischemia/reperfusion (I/R) injury” (J Med Chem, 2010).

As usually defined, the inhibition in vivo is the relative decrease from the control value, in per cent. With `C[C@H]1O[C@@H](CC=O)OC[C@H]1NC(=O)Cc1ccccc1`, the inhibition in vivo at 20 mg/kg in the assay with Mus musculus [1] was determined as 21.9%; in the assay with Rattus norvegicus [2] it was 18.4%; in the assay on Rattus norvegicus [3], 17.5%; with Rattus norvegicus [4], 12.9%.
Turning to `COC(C[C@H]1OC[C@@H](NC(=O)Cc2ccccc2)[C@@H](C)O1)OC`, the inhibition in vivo at 20 mg/kg was found to be 38.1% in the assay on Mus musculus [1], 23.6% with Rattus norvegicus [2], 33.3% in the assay with Rattus norvegicus [3] and 17.1% with Rattus norvegicus [4].
Usually EC50 stands for the concentration giving half of the maximal effect. Regarding `COc1ccc2[nH]c3c(c2c1)CCN[C@@H]3C[C@H]1OC[C@@H](NC(=O)Cc2ccccc2)[C@@H](C)O1`, the inhibition in vivo at 5 mg/kg with Mus musculus [5] came out at 18.1%. Also, the inhibition in vivo at 20 mg/kg with Mus musculus [1] amounted to 66%; in the assay on Rattus norvegicus [2] it was 44.7%; in the assay on Rattus norvegicus [3], 52.4%; in the assay with Rattus norvegicus [4], 34.3%. Besides, the EC50 in the assay on PC-12 [6] is 86.8 µM; in the assay with PC-12 [7], 79.6 µM; with PC-12 [9], over 100 µM. Also, the inhibition in vivo at 10 mg/kg with Mus musculus [8] was determined as 32.3%.
On to `C[C@H]1O[C@@H](C[C@H]2NCCc3c2[nH]c2ccccc32)OC[C@H]1NC(=O)Cc1ccccc1`, for which the inhibition in vivo at 20 mg/kg came out at 44.4% in the assay on Mus musculus [1], 34.2% in the assay on Rattus norvegicus [2], 47.6% with Rattus norvegicus [3] and 21.4% in the assay on Rattus norvegicus [4].
With `COC(=O)[C@@H]1Cc2c([nH]c3ccccc23)[C@@H](C[C@H]2OC[C@@H](NC(=O)Cc3ccccc3)[C@@H](C)O2)N1`, in the assay on Mus musculus [5], the inhibition in vivo at 5 mg/kg is 16.8%. For the same compound, the inhibition in vivo at 20 mg/kg in the assay with Mus musculus [1] stood at 60%; in the assay with Rattus norvegicus [2] it was 39.5%; with Rattus norvegicus [3] it was 49.2%; in the assay on Rattus norvegicus [4], 35.7%. For the same compound, the EC50 with PC-12 [6] was 91.6 µM; with PC-12 [7] it was 88.1 µM; in the assay on PC-12 [9] it was over 100 µM. In addition, the inhibition in vivo at 10 mg/kg in the assay on Mus musculus [8] is 30.1%.
For `COC(=O)[C@@H]1Cc2c([nH]c3ccccc23)[C@H](C[C@H]2OC[C@@H](NC(=O)Cc3ccccc3)[C@@H](C)O2)N1`, the inhibition in vivo at 20 mg/kg with Mus musculus [1] was found to be 40.6%; in the assay on Rattus norvegicus [2], 28.9%; with Rattus norvegicus [3] it was 38.1%; with Rattus norvegicus [4], 20%.
Turning to `COc1ccc2[nH]c3c(c2c1)CCN[C@@H]3C[C@H]1OC[C@@H](N)[C@@H](C)O1`, the Ratio in the assay on Rattus norvegicus [10] is on record as 4.03; in the assay on Rattus norvegicus [11], 3.98. Also, the inhibition in vivo at 5 mg/kg with Mus musculus [5] was 30.5%. Besides, the inhibition in vivo at 20 mg/kg is 81.5% in the assay on Mus musculus [1], 31.5% in the assay on Rattus norvegicus [2], 68.5% in the assay on Rattus norvegicus [3] and 57.1% in the assay with Rattus norvegicus [4]. For the same compound, the EC50 in the assay with PC-12 [6] turned out to be 32.5 µM; in the assay with PC-12 [7], 25.7 µM; in the assay on PC-12 [9] it was 88.5 µM. Moreover, in the assay on Mus musculus [8], the inhibition in vivo at 10 mg/kg was 57.8%. Besides, the Activity with Rattus norvegicus [12] was found to be 76.6 pg/mL; with Rattus norvegicus [13] it was 2.05 nmol/mL; with Rattus norvegicus [14], 10.7 U/g; in the assay on Rattus norvegicus [15], 49.5 nmol.
As for `C[C@H]1O[C@@H](C[C@H]2NCCc3c2[nH]c2ccccc32)OC[C@H]1N`, the inhibition in vivo at 20 mg/kg with Mus musculus [1] stood at 50.4%; in the assay with Rattus norvegicus [2] it was 21%; in the assay with Rattus norvegicus [3], 59.7%; with Rattus norvegicus [4], 30%.
For `COC(=O)[C@@H]1Cc2c([nH]c3ccccc23)[C@@H](C[C@H]2OC[C@@H](N)[C@@H](C)O2)N1`, in the assay on Mus musculus [5], the inhibition in vivo at 5 mg/kg turned out to be 35.2%. Besides, the inhibition in vivo at 20 mg/kg in the assay on Mus musculus [1] was determined as 74.3%; in the assay with Rattus norvegicus [2], 26.3%; with Rattus norvegicus [3], 61.4%; in the assay with Rattus norvegicus [4], 48.6%. Further, the values for the EC50 with PC-12 [6], in the assay on PC-12 [7] and with PC-12 [9] were 45.7 µM, 50.9 µM and 96.3 µM, respectively. Also, in the assay on Mus musculus [8], the inhibition in vivo at 10 mg/kg came to 60%.
`COC(=O)[C@@H]1Cc2c([nH]c3ccccc23)[C@H](C[C@H]2OC[C@@H](N)[C@@H](C)O2)N1`: the inhibition in vivo at 20 mg/kg amounted to 45.1% in the assay with Mus musculus [1], 15.8% in the assay with Rattus norvegicus [2], 39.7% in the assay on Rattus norvegicus [3] and 27.1% in the assay on Rattus norvegicus [4].
Regarding `COc1ccc2c(c1)c(CC(=O)O)c(C)n2C(=O)c1ccc(Cl)cc1` [INDOMETHACIN], in the assay with Mus musculus [8], the inhibition in vivo at 10 mg/kg was found to be 73.6%. Further, the inhibition in vivo at 20 mg/kg in the assay on Rattus norvegicus [2] was 47.3%; in the assay on Rattus norvegicus [3], 65.1%; in the assay on Rattus norvegicus [4] it was 54.3%.
As for `COc1ccc2[nH]cc(CCNC(C)=O)c2c1` [MELATONIN], the Ratio amounted to 3.21 in the assay on Rattus norvegicus [10] and 3.55 in the assay on Rattus norvegicus [11]. Besides, the Activity was found to be 53.6 pg/mL with Rattus norvegicus [12], 1.75 nmol/mL with Rattus norvegicus [13], 8.6 U/g in the assay with Rattus norvegicus [14] and 40.6 nmol in the assay on Rattus norvegicus [15].
